Results from ChEMBL document CHEMBL1149821, “Antimycobacterial activity of diphenylpyraline derivatives” (Eur J Med Chem, 2008).
Converted amounts (≈) assume the structure as drawn.

Key:
[1] = Cytotoxicity against HEK293 cells by MTT assay; assay type: cell-based; conditions: human, read-out: LC50 (the source's name)
Outline: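 HEK-293 cells seeded at 12 000 cells/well in DMEM with 10% FCS at 37 °C, 5% CO₂. After 48 h, half the medium was renewed. Hydrochloride salts in 17% glycerine/33% DMSO/50% water were added; vehicle served as control. After 72 h, MTT was added for 3 h, then formazan was solubilised with 10% SDS/0.01 M HCl. A544 (reference 640 nm) was read, and LC50 came from a Boltzmann sigmoidal fit.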

[2] = system: Mycobacterium tuberculosis; test: Antimicrobial activity against Mycobacterium tuberculosis H37Rv at 6.25 ug/ml by alamar blue assay; assay type: functional
Outline: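 M. tuberculosis H37Rv (ATCC 27294) tested in the TAACF screening program by microplate Alamar Blue assay (MABA) at a single concentration of 6.25; read-out was percent growth inhibition.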

[3] = system: Mycobacterium tuberculosis; test: Antimicrobial activity against Mycobacterium tuberculosis H37Rv by alamar blue assay; assay type: functional
Outline: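 M. tuberculosis H37Rv (ATCC 27294) microplate Alamar Blue assay (MABA), run within the TAACF screening program.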

SMILES	CC50 [1] [µg/mL]	inhibition at 6.25 µg/mL [2] [%]	MIC [3] [µg/mL]
CN1CCC(OC(c2ccc(Cl)cc2)c2ccc(Cl)cc2)CC1	25.5 (≈ 72.7 µM)	65	
Clc1ccc(C(OC2CCN(CCc3ccccc3)CC2)c2ccc(Cl)cc2)cc1	17.3 (≈ 39.2 µM)	56	
c1ccc(CCN2CCC(OC(c3ccccc3)c3ccccc3)CC2)cc1	14.9 (≈ 40.2 µM)	8	
CC(C)[C@H]1C[C@@H](OC(c2ccccc2)c2ccccc2)CCN1CCc1ccccc1 (racemic)	62.8 (≈ 152 µM)	0	
CN1CCC(OC(c2ccccc2)c2ccccc2)CC1(C)C (racemic)	105 (≈ 338 µM)	18	
CC1(C)C[C@@H](OC(c2ccccc2)c2ccccc2)CCN1c1ccccc1 (racemic)	65.1 (≈ 175 µM)	3	
CC(C)[C@H]1C[C@@H](OC(c2ccc(Cl)cc2)c2ccc(Cl)cc2)CCN1C (racemic)	17.9 (≈ 45.7 µM)	74	
CC(C)[C@H]1C[C@@H](OC(c2ccc(Cl)cc2)c2ccc(Cl)cc2)CCN1CCc1ccccc1 (racemic)	76.5 (≈ 158 µM)	0	
CC(C)[C@H]1C[C@@H](OC(c2ccccc2)c2ccccc2)CCN1C (relative stereo)	98.1 (≈ 303 µM)	68	
c1ccc(C(O[C@H]2CCN(c3ccccc3)[C@@H](c3ccccc3)C2)c2ccccc2)cc1 (relative stereo)	77.8 (≈ 185 µM)	39	
c1ccc(C(O[C@H]2CCN(c3ccccc3)[C@H](c3ccccc3)C2)c2ccccc2)cc1 (relative stereo)	112 (≈ 266 µM)	75	
CC(C)[C@@H]1C[C@@H](OC(c2ccccc2)c2ccccc2)CCN1C (relative stereo)	69.4 (≈ 215 µM)	12	
CC(C)[C@H]1C[C@@H](OC(c2ccccc2)c2ccccc2)CCN1c1ccccc1 (relative stereo)	69.4 (≈ 180 µM)	36	
CC(C)[C@@H]1C[C@@H](OC(c2ccccc2)c2ccccc2)CCN1c1ccccc1 (relative stereo)	97.1 (≈ 252 µM)	7	
CN1CCC(OC(c2ccccc2)c2ccccc2)CC1.Cl [DIPHENYLPYRALINE HYDROCHLORIDE]	108	5	64
NNC(=O)c1ccncc1 [ISONIAZID]	> 576	> 99	
